ChEMBL document CHEMBL1146906, “Novel potent anticonvulsant agent containing a tetrahydroisoquinoline skeleton” (2006)

What was measured:
Mus musculus [1] = assay: Anticonvulsant activity against tonic phase of audiogenic seizures in ip dosed DBA/2 mouse; assay type: functional; conditions: DBA/2, ip
In short: (§1)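 DBA/2 mice of either sex, groups of 10, given vehicle or each dose intraperitoneally, then exposed to auditory stimulation […]. Incidence of each seizure phase scored. ED50 per phase from dose-response curves fitted by Litchfield and Wilcoxon method. Groups compared by Fisher's exact probability test.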

Mus musculus [2] = assay: Anticonvulsant activity against clonic phase of audiogenic seizures in ip dosed DBA/2 mouse; assay type: functional; conditions: DBA/2, ip; in short: as §1
[3] = biological target: Glutamate receptor ionotropic, kainate (Rattus norvegicus) (UniProt P22756+Q01812+P42260+P42264+Q63273); assay: Displacement of [3H]kainic acid from kainate receptor at 0.5 uM; assay type: protein-complex assay
In short: (§2)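 Radioligand binding assays run at 0.5 µM test compound, using [3H]AMPA, [3H]CGP 39653 or [3H]kainic acid as ligand.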

[4] = biological target: Glutamate receptor ionotropic, AMPA (Rattus norvegicus) (UniProt P19491+P19492+P19493+P19490); assay: Displacement of [3H]AMPA from AMPA receptor at 0.5 uM; assay type: protein-complex assay; in short: as §2
Rattus norvegicus = organism: Rattus norvegicus; assay: Inhibition of AMPA-induced membrane current in Wistar rat olfactory cortex at 0.5 uM by voltage clamp method; assay type: functional; parameters: scale not given: the % may be the effect or the level left
In short: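 Transverse olfactory cortex slices from male Wistar rats, kept in oxygenated Krebs solution and superfused with 1 µM TTX. Neurons voltage-clamped at -70 mV. Test agent diluted from DMSO stock into Krebs (0.1-1% v/v DMSO) and pre-incubated 10 min. Peak inward currents evoked by 0.25-5 µM AMPA measured. Pooled means, N = 7.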

[5] = biological target: Glutamate NMDA receptor (Rattus norvegicus) (UniProt P35439+Q00959+Q00960+Q00961+Q62645+Q8VHN2+Q9R1M7); assay: Displacement of [3H]CGP-39653 from NMDA receptor at 0.5 uM; assay type: protein-complex assay; in short: as §2

| Compound | ED50 (Mus musculus [1]) | ED50 (Mus musculus [2]) | also measured |
| --- | --- | --- | --- |
| CC(=O)N1N=C(c2ccc(N)cc2)c2cc3c(cc2C[C@H]1C)OCO3 [TALAMPANEL] | 9.7 µmol/kg |  |  |
| COc1cc2c(cc1OC)C(c1cccc([N+](=O)[O-])c1)N(C(=O)CN1CCCCC1)CC2 (stereo not drawn) | 82.8 µmol/kg | > 100 µmol/kg |  |
| COc1cc2c(cc1OC)C(c1ccc(F)cc1)N(C(=O)CN1CCOCC1)CC2 (stereo not drawn) | 46.9 µmol/kg | 71.7 µmol/kg |  |
| COc1cc2c(cc1OC)C(c1ccc(N)cc1)=NNC(=O)C2 |  | 15 µmol/kg |  |
| COc1cc2c(cc1OC)C(c1cccc(N)c1)N(C(=O)CN1CCCCC1)CC2 (stereo not drawn) | 47.3 µmol/kg | 70.2 µmol/kg |  |
| CCN(CC)CC(=O)N1CCc2cc(OC)c(OC)cc2C1c1ccc(F)cc1 (stereo not drawn) | 33 µmol/kg | 44.5 µmol/kg |  |
| COc1cc2c(cc1OC)C(c1ccc(N)cc1)N(C(=O)CN1CCCCC1)CC2 (stereo not drawn) | 45.3 µmol/kg | 84.9 µmol/kg |  |
| COc1cc2c(cc1OC)C(c1ccccc1)N(C(=O)CN1CCCCC1)CC2 (stereo not drawn) | > 100 µmol/kg | > 100 µmol/kg |  |
| COc1cc2c(cc1OC)C(c1ccc([N+](=O)[O-])cc1)N(C(=O)CN1CCCCC1)CC2 (stereo not drawn) | > 100 µmol/kg | > 100 µmol/kg |  |
| COc1cc2c(cc1OC)C(c1ccc(Br)cc1)N(C(=O)CN1CCOCC1)CC2 (stereo not drawn) | 83.8 µmol/kg | > 100 µmol/kg |  |
| CCN(CC)CC(=O)N1CCc2cc(OC)c(OC)cc2C1c1ccc(Cl)cc1 (stereo not drawn) | 11.8 µmol/kg | 24.7 µmol/kg |  |
| COc1cc2c(cc1OC)C(c1ccc(Cl)cc1)N(C(=O)CN1CCOCC1)CC2 (stereo not drawn) | 82.8 µmol/kg | > 100 µmol/kg |  |
| COc1cc2c(cc1OC)C(c1ccc(N)cc1)N(C(=O)CN1CCOCC1)CC2 (stereo not drawn) | 63.4 µmol/kg | 87.5 µmol/kg |  |
| COc1cc2c(cc1OC)C(c1cccc(N)c1)N(C(=O)CN1CCOCC1)CC2 (stereo not drawn) | 34.3 µmol/kg | 63.4 µmol/kg |  |
| COc1cc2c(cc1OC)C(c1ccc(Br)cc1)N(C(=O)CN1CCCCC1)CC2 (stereo not drawn) |  |  | Activity [3]: < 6%; Activity [4]: < 6%; Activity (Rattus norvegicus): 6%; Activity [5]: < 6% |
| COc1cc2c(cc1OC)C(c1ccccc1)N(C(=O)CN1CCOCC1)CC2 (stereo not drawn) | > 100 µmol/kg | > 100 µmol/kg |  |
| CCN(CC)CC(=O)N1CCc2cc(OC)c(OC)cc2C1c1ccc(N)cc1 (stereo not drawn) | 49 µmol/kg | 80.2 µmol/kg |  |
| COc1cc2c(cc1OC)C(c1ccc(Cl)cc1)N(C(=O)CN1CCCCC1)CC2 (stereo not drawn) | 17 µmol/kg | 39.8 µmol/kg |  |
| COc1cc2c(cc1OC)C(c1ccc(F)cc1)N(C(=O)CN1CCCCC1)CC2 (stereo not drawn) | 63 µmol/kg | 82.8 µmol/kg |  |
| COc1cc2c(cc1OC)C(c1cccc([N+](=O)[O-])c1)N(C(=O)CN1CCOCC1)CC2 (stereo not drawn) | > 100 µmol/kg | > 100 µmol/kg |  |
| CCN(CC)CC(=O)N1CCc2cc(OC)c(OC)cc2C1c1cccc(N)c1 (stereo not drawn) | 50.5 µmol/kg | 111 µmol/kg |  |
| COc1cc2c(cc1OC)C(c1ccc(Cl)cc1)N(C(C)=O)CC2 (stereo not drawn) |  |  | Activity (Rattus norvegicus): 7% |
| CCN(CC)CC(=O)N1CCc2cc(OC)c(OC)cc2C1c1ccc([N+](=O)[O-])cc1 (stereo not drawn) | > 100 µmol/kg | > 100 µmol/kg |  |
| CCN(CC)CC(=O)N1CCc2cc(OC)c(OC)cc2C1c1ccc(Br)cc1 (stereo not drawn) | 24.7 µmol/kg | 50.5 µmol/kg |  |
| CCN(CC)CC(=O)N1CCc2cc(OC)c(OC)cc2C1c1ccccc1 (stereo not drawn) | 34.8 µmol/kg | 49.1 µmol/kg |  |
| CCN(CC)CC(=O)N1CCc2cc(OC)c(OC)cc2C1c1cccc([N+](=O)[O-])c1 (stereo not drawn) | 16.7 µmol/kg | 38.6 µmol/kg |  |
| COc1cc2c(cc1OC)C(c1ccc([N+](=O)[O-])cc1)N(C(=O)CN1CCOCC1)CC2 (stereo not drawn) | 56.5 µmol/kg | > 100 µmol/kg |  |
